{"source": "ChEMBL document CHEMBL1255243", "about": "“Resistance of Porphyromonas gingivalis ATCC 33277 to direct killing by antimicrobial peptides is protease independent” (2008)", "key": {"Escherichia coli [1]": {"test_system": "Escherichia coli", "test": "Antibacterial activity against Escherichia coli ATCC 25922 assessed as growth inhibition at 100 ug/ml following preincubation of compound with supernatant of Porphyromonas gingivalis ATCC 33277", "assay_type": "functional, organism-based", "how_it_was_run": "(§1)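 Peptide preincubated with filter-sterilized stationary-phase culture supernatant (20% final) for set times, then 10 µl added to 190 µl E. coli overnight culture (diluted 1:5,000 in BHI, sonicated 1 min); peptide 100 μg/ml final on cells; aerobic growth; OD650 read; % inhibition relative to no-peptide (0%) and medium-preincubated peptide (100%); three independent experiments in triplicate, mean ± SD.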"}, "Porphyromonas gingivalis [2]": {"test_system": "Porphyromonas gingivalis", "test": "Antibacterial activity against protease deficient Porphyromonas gingivalis KDP136", "assay_type": "functional"}, "Streptococcus mutans [3]": {"test_system": "Streptococcus mutans", "test": "Antibacterial activity against Streptococcus mutans ATCC 27351 assessed as growth inhibition at 100 ug/ml following preincubation of compound with supernatant of Porphyromonas gingivalis ATCC 33277", "assay_type": "functional, organism-based", "how_it_was_run": "(§2)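 Peptide at 100 μg/ml incubated with filter-sterilized stationary-phase culture supernatant (20% final) for set times; 10 µl added to 190 µl S. mutans overnight culture diluted 1:10 in BHI and sonicated 1 min; grown at 37°C, 5% CO2; OD650 read; % inhibition relative to no-peptide (0%) and medium-preincubated peptide (100%); three experiments in triplicate, mean ± SD.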"}, "Escherichia coli [4]": {"test_system": "Escherichia coli", "test": "Antibacterial activity against Escherichia coli ATCC 25922 assessed as growth inhibition at 100 ug/ml following preincubation of compound with supernatant of Aggregatibacter actinomycetemcommitans ATCC 29523", "assay_type": "functional, organism-based", "how_it_was_run": "as §1"}, "Streptococcus mutans [5]": {"test_system": "Streptococcus mutans", "test": "Antibacterial activity against Streptococcus mutans ATCC 27351 assessed as growth inhibition at 100 ug/ml following preincubation of compound with supernatant of Aggregatibacter actinomycetemcommitans ATCC 29523", "assay_type": "functional, organism-based", "how_it_was_run": "as §2"}, "Streptococcus mutans [6]": {"test_system": "Streptococcus mutans", "test": "Antibacterial activity against Streptococcus mutans assessed as growth inhibition at 5 ug/ml following preincubation of compound with supernatant of Porphyromonas gingivalis ATCC 33277"}, "Streptococcus mutans [7]": {"test_system": "Streptococcus mutans", "test": "Antibacterial activity against Streptococcus mutans ATCC 27351 assessed as growth inhibition at 5 ug/ml following preincubation of compound with supernatant of Porphyromonas gingivalis ATCC 33277", "assay_type": "functional, organism-based", "how_it_was_run": "(§3)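 Stationary-phase P. gingivalis or A. actinomycetemcomitans cultures were spun 10 min at 10,000 × g and the supernatant filter-sterilised (0.2 μm). Peptide was preincubated with 20% (final) filtrate for varying times. It was then added to S. mutans (overnight culture diluted 1:10 in BHI, bath-sonicated 1 min), grown at 37°C in 5% CO2, and read at OD650. % inhibition: no-peptide = 0%, fresh-medium-preincubated peptide = 100%. Mean ± SD, three independent experiments.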"}, "Streptococcus mutans [8]": {"test_system": "Streptococcus mutans", "test": "Antibacterial activity against Streptococcus mutans ATCC 27351 assessed as growth inhibition at 5 ug/ml following preincubation of compound with supernatant of Aggregatibacter actinomycetemcommitans ATCC 29523", "assay_type": "functional, organism-based", "how_it_was_run": "as §3"}, "Porphyromonas gingivalis [9]": {"test_system": "Porphyromonas gingivalis", "test": "Binding affinity to membranes of Porphyromonas gingivalis KDP136 using Alexa Fluor-labeled compound at 0.8 mg/ml by fluorimetric assay"}, "Streptococcus mutans [10]": {"test_system": "Streptococcus mutans", "test": "Antibacterial activity against Streptococcus mutans assessed as growth inhibition at 5 ug/ml following preincubation of compound with supernatant of Aggregatibacter actinomycetemcommitans ATCC 29523"}, "Porphyromonas gingivalis [11]": {"test_system": "Porphyromonas gingivalis", "test": "Antibacterial activity against Porphyromonas gingivalis ATCC 33277", "assay_type": "functional, organism-based", "how_it_was_run": "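Increasing amounts of peptide were added to a growing anaerobic P. gingivalis culture. Percent growth inhibition was calculated relative to untreated cells (0%). Means ± SD of three independent experiments.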"}, "Streptococcus mutans [12]": {"test_system": "Streptococcus mutans", "test": "Antibacterial activity against Streptococcus mutans assessed as growth inhibition at 40 ug/ml following preincubation of compound with supernatant of Porphyromonas gingivalis ATCC 33277"}, "Streptococcus mutans [13]": {"test_system": "Streptococcus mutans", "test": "Antibacterial activity against Streptococcus mutans ATCC 27351 assessed as growth inhibition at 40 ug/ml following preincubation of compound with supernatant of Aggregatibacter actinomycetemcommitans ATCC 29523", "assay_type": "functional, organism-based", "how_it_was_run": "as §3"}, "Streptococcus mutans [14]": {"test_system": "Streptococcus mutans", "test": "Antibacterial activity against Streptococcus mutans ATCC 27351 assessed as growth inhibition at 40 ug/ml following preincubation of compound with supernatant of Porphyromonas gingivalis ATCC 33277", "assay_type": "functional, organism-based", "how_it_was_run": "as §3"}, "Streptococcus mutans [15]": {"test_system": "Streptococcus mutans", "test": "Antibacterial activity against Streptococcus mutans assessed as growth inhibition at 40 ug/ml following preincubation of compound with supernatant of Aggregatibacter actinomycetemcommitans ATCC 29523"}}, "note": "Calls of active or inactive are those of the source. The rule behind the calls is not given here."}
{"molecule": "CC[C@H](C)[C@H](NC(=O)[C@H](CCCCN)NC(=O)[C@H](CCC(=O)O)NC(=O)[C@H](CCCCN)NC(=O)[C@H](CO)NC(=O)[C@H](CCCCN)NC(=O)[C@H](CCCNC(=N)N)NC(=O)[C@H](Cc1ccccc1)NC(=O)[C@H](Cc1ccccc1)NC(=O)[C@H](CC(=O)O)NC(=O)CNC(=O)[C@H](CC(C)C)NC(=O)[C@@H](N)CC(C)C)C(=O)NCC(=O)N[C@@H](CCCCN)C(=O)N[C@@H](CCC(=O)O)C(=O)N[C@@H](Cc1ccccc1)C(=O)N[C@@H](CCCCN)C(=O)N[C@@H](CCCNC(=N)N)C(=O)N[C@H](C(=O)N[C@H](C(=O)N[C@@H](CCC(N)=O)C(=O)N[C@@H](CCCNC(=N)N)C(=O)N[C@H](C(=O)N[C@@H](CCCCN)C(=O)N[C@@H](CC(=O)O)C(=O)N[C@@H](Cc1ccccc1)C(=O)N[C@@H](CC(C)C)C(=O)N[C@@H](CCCNC(=N)N)C(=O)N[C@@H](CC(N)=O)C(=O)N[C@@H](CC(C)C)C(=O)N[C@H](C(=O)N1CCC[C@H]1C(=O)N[C@@H](CCCNC(=N)N)C(=O)N[C@H](C(=O)N[C@@H](CCC(=O)O)C(=O)N[C@@H](CO)C(=O)O)[C@@H](C)O)C(C)C)[C@@H](C)CC)C(C)C)[C@@H](C)CC", "note": "[CATHELICIDIN]", "values": [{"measurement": "Activity", "setting": "Escherichia coli [1]", "value": "inactive"}, {"measurement": "MIC", "setting": "Porphyromonas gingivalis [2]", "value": "> 200", "unit": "µg/mL"}, {"measurement": "Activity", "setting": "Streptococcus mutans [3]", "value": "inactive"}, {"measurement": "Activity", "setting": "Escherichia coli [4]", "value": "Active"}, {"measurement": "Activity", "setting": "Streptococcus mutans [5]", "value": "Active"}]}
{"molecule": "H-ALWKTLLKKVLKAAA-NH2", "values": [{"measurement": "Activity", "setting": "Streptococcus mutans [6]", "value": "inactive"}, {"measurement": "Activity", "setting": "Streptococcus mutans [7]", "value": "inactive"}, {"measurement": "Activity", "setting": "Streptococcus mutans [8]", "value": "Active"}, {"measurement": "Activity", "setting": "Porphyromonas gingivalis [9]", "value": "inactive"}, {"measurement": "Activity", "setting": "Streptococcus mutans [10]", "value": "Active"}, {"measurement": "Activity", "setting": "Porphyromonas gingivalis [11]", "value": "inactive"}]}
{"molecule": "H-KRLFKKLLFSLRKY-NH2", "values": [{"measurement": "Activity", "setting": "Streptococcus mutans [12]", "value": "inactive"}, {"measurement": "Activity", "setting": "Streptococcus mutans [13]", "value": "Active"}, {"measurement": "Activity", "setting": "Streptococcus mutans [14]", "value": "inactive"}, {"measurement": "Activity", "setting": "Streptococcus mutans [15]", "value": "Active"}]}
